Experimental data as given in ChEMBL document CHEMBL3627614, “Structure-based design, synthesis, X-ray studies, and biological evaluation of novel HIV-1 protease inhibitors containing isophthalamide-derived P2-ligands” (Bioorg Med Chem Lett, 2015).

Legend:
Protease = Protease (Human immunodeficiency virus 1, UniProt Q9YQ12); assay: Inhibition of HIV-1 protease by fluorometric assay
Outline: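 Run by a previously published protease assay protocol, with inhibitory potency reported as the inhibition constant Ki.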

[1] = tested on: Human immunodeficiency virus 1; assay: Antiviral activity against HIV-1 LAI infected in MT-2 cells measured after 7 days by MTT assay; assay type: functional, organism-based; conditions: Human immunodeficiency virus 1, LAI, MT2, 168 h

Sequence of Protease (Q9YQ12 whole entry): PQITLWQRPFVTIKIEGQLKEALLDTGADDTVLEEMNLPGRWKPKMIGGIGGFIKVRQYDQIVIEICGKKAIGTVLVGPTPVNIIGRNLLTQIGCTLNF

Row | Ki (Protease) | Compound | IC50 [1]
1 | 25.1 nM | CCCNC(=O)c1cccc(C(=O)N[C@@H](Cc2ccccc2)[C@H](O)CN(CC(C)C)S(=O)(=O)c2ccc(OC)cc2)c1 | –
2 | 5.1 nM | CCCN(C)C(=O)c1cccc(C(=O)N[C@@H](Cc2ccccc2)[C@H](O)CN(CC(C)C)S(=O)(=O)c2ccc(OC)cc2)c1 | –
3 | 0.42 nM | COc1ccc(S(=O)(=O)N(CC(C)C)C[C@@H](O)[C@H](Cc2ccccc2)NC(=O)c2cccc(C(=O)N3CCOCC3)c2)cc1 | 25 nM
4 | 0.54 nM | COc1ccc(S(=O)(=O)N(CC(C)C)C[C@@H](O)[C@H](Cc2ccccc2)NC(=O)c2cccc(C(=O)N3CCN(C)CC3)c2)cc1 | 45 nM
5 | 2.85 nM | COC[C@@H]1C[C@@H](O)CN1C(=O)c1cccc(C(=O)N[C@@H](Cc2ccccc2)[C@H](O)CN(CC(C)C)S(=O)(=O)c2ccc(OC)cc2)c1 | 178 nM
6 | 0.27 nM | COC[C@H]1C[C@H](O)CN1C(=O)c1cccc(C(=O)N[C@@H](Cc2ccccc2)[C@H](O)CN(CC(C)C)S(=O)(=O)c2ccc(OC)cc2)c1 | 389 nM
7 | 1.5 nM | COC[C@@H]1C[C@H](O)CN1C(=O)c1cccc(C(=O)N[C@@H](Cc2ccccc2)[C@H](O)CN(CC(C)C)S(=O)(=O)c2ccc(OC)cc2)c1 | > 1000 nM
8 | 0.27 nM | COC[C@H]1C[C@@H](O)CN1C(=O)c1cccc(C(=O)N[C@@H](Cc2ccccc2)[C@H](O)CN(CC(C)C)S(=O)(=O)c2ccc(OC)cc2)c1 | 190 nM

The next lines start with the compound.

Row | Compound | Ki (Protease) | IC50 [1]
9 | CCCN(C)C(=O)c1cc(OC)cc(C(=O)N[C@@H](Cc2ccccc2)[C@H](O)CN(CC(C)C)S(=O)(=O)c2ccc(OC)cc2)c1 | 20.4 nM | –
10 | CCCN(C)C(=O)c1cc(NC)cc(C(=O)N[C@@H](Cc2ccccc2)[C@H](O)CN(CC(C)C)S(=O)(=O)c2ccc(OC)cc2)c1 | 158 nM | –
11 | CCCN(CCC)C(=O)c1cccc(C(=O)N[C@@H](Cc2ccccc2)[C@H](O)CN(CC(C)C)S(=O)(=O)c2ccc(OC)cc2)c1 | 12.4 nM | > 1000 nM
12 | Cc1coc(CN(C)C(=O)c2cccc(C(=O)N[C@@H](Cc3ccccc3)[C@H](O)CN(CC(C)C)S(=O)(=O)c3ccc(CO)cc3)c2)n1 | 0.63 nM | –
13 | COCc1coc(CN(C)C(=O)c2cccc(C(=O)N[C@@H](Cc3ccccc3)[C@H](O)CN(CC(C)C)S(=O)(=O)c3ccc(OC)cc3)c2)n1 | 0.31 nM | 25 nM
14 | COc1ccc(S(=O)(=O)N(CC(C)C)C[C@@H](O)[C@H](Cc2ccccc2)NC(=O)c2cccc(C(=O)N(C)Cc3nc(C)oc3C)c2)cc1 | 0.17 nM | 14 nM
15 | COc1ccc(S(=O)(=O)N(CC(C)C)C[C@@H](O)[C@H](Cc2ccccc2)NC(=O)c2cc(C)cc(C(=O)N(C)Cc3nc(C)oc3C)c2)cc1 | 0.21 nM | 31 nM
